Results taken from ChEMBL document CHEMBL5653612, “Catalytic site remodelling of the DOT1L methyltransferase by selective inhibitors” (Nat Commun, 2012).
One block for each compound: values may come before it. Calls of active or inactive are those of the source. No cut-off for these calls is given here.

Columns and labels:
[1] = system: MV4-11; test: Downregulation of H3K79me2 in human MV4-11 cells habouring MLL/AF4 fusion protein measured upto 48 hrs by immuno blot analysis; assay type: functional, cell-based
[2] = Apparent permeability across basolateral to apical side in human Caco-2 cells at 10 uM incubated for 90 mins at pH 7.4 by LC/MS analysis; assay type: ADME, cell-based; conditions: Caco-2, pH 7.4
[3] = target: Histone-lysine N-methyltransferase SUV39H2 (Homo sapiens) (UniProt Q9H5I1); test: Inhibition of SUV39H2 (unknown origin) using H3 1-25 peptide in presence of SAM
Histone-lysine N-methyltransferase SUV39H2 (Homo sapiens), sequence (Q9H5I1 whole entry): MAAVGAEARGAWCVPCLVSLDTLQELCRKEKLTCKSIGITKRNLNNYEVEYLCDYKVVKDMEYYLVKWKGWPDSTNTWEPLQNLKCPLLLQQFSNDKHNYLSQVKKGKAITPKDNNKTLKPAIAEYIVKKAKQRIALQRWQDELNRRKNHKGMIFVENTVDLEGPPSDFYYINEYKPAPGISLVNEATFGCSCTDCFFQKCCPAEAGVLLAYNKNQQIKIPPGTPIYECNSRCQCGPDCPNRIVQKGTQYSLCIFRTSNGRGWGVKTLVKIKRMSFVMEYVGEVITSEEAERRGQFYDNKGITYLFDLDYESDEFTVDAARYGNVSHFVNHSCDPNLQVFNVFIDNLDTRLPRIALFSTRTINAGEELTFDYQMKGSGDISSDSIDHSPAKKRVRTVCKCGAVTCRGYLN
Outline: (§1)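 Radiometric methyltransferase panel in which 3H-SAM, at or below each enzyme's Km, methylates biotinylated peptide substrates. They were quenched with 7.5 M guanidine-HCl, diluted, captured on streptavidin flash plates for 1 h, and counted by scintillation.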

[4] = target: Histone-lysine N-methyltransferase EHMT2 (Homo sapiens) (UniProt Q96KQ7); test: Inhibition of G9a (unknown origin) using H3 1-25 peptide in presence of SAM; outline: as §1
[5] = target: Histone-lysine N-methyltransferase EHMT1 (Homo sapiens) (UniProt Q9H9B1); test: Inhibition of EHMT1 (unknown origin) using H3 1-25 peptide in presence of SAM; outline: as §1
[6] = target: Histone-lysine N-methyltransferase SETDB1 (Homo sapiens) (UniProt Q15047); test: Inhibition of SETDB1 (unknown origin) using H3 1-25 peptide in presence of SAM; outline: as §1
[7] = target: Protein arginine N-methyltransferase 3 (Homo sapiens) (UniProt O60678); test: Inhibition of PRMT3 (unknown origin) using H3 1-24 peptide in presence of SAM; outline: as §1
Protein arginine N-methyltransferase 3 (Homo sapiens), sequence (O60678 2-531 limits assumed): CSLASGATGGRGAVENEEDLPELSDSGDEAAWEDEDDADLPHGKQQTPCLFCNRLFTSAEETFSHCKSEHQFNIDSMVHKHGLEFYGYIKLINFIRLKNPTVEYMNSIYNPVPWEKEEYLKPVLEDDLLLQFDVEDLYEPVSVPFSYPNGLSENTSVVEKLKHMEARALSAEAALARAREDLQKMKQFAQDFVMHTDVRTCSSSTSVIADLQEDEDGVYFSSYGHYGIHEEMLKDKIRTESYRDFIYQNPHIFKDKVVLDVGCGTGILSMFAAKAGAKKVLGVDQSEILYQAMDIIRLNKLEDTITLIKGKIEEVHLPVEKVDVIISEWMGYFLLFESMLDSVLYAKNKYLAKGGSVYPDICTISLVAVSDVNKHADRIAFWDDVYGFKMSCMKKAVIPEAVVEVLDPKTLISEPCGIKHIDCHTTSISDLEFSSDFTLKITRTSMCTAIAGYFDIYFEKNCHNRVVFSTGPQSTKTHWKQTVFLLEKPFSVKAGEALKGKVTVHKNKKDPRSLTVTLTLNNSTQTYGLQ

[8] = target: Histone-lysine N-methyltransferase SETD7 (Homo sapiens) (UniProt Q8WTS6); test: Inhibition of SETD7 (unknown origin) using H3 1-25 peptide in presence of SAM; outline: as §1
Histone-lysine N-methyltransferase SETD7 (Homo sapiens), sequence (Q8WTS6 whole entry): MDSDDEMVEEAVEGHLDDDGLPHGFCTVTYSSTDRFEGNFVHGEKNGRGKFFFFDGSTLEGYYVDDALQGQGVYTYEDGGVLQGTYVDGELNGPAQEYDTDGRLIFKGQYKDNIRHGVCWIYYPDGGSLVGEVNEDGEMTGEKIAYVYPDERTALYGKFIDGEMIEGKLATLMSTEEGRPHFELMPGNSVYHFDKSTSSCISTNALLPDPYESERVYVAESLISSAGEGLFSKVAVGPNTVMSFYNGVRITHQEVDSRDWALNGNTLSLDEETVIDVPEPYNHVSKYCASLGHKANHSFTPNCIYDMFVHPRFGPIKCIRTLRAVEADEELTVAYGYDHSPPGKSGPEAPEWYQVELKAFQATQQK

[9] = target: Histone-lysine N-methyltransferase 2A (Homo sapiens) (UniProt Q03164); test: Inhibition of MLL (unknown origin) using H3 1-25 peptide in presence of SAM; outline: as §1
[10] = target: N-lysine methyltransferase KMT5A (Homo sapiens) (UniProt Q9NQR1); test: Inhibition of SETD8 (unknown origin) using […] in presence of SAM; outline: as §1
N-lysine methyltransferase KMT5A (Homo sapiens), sequence (Q9NQR1 whole entry): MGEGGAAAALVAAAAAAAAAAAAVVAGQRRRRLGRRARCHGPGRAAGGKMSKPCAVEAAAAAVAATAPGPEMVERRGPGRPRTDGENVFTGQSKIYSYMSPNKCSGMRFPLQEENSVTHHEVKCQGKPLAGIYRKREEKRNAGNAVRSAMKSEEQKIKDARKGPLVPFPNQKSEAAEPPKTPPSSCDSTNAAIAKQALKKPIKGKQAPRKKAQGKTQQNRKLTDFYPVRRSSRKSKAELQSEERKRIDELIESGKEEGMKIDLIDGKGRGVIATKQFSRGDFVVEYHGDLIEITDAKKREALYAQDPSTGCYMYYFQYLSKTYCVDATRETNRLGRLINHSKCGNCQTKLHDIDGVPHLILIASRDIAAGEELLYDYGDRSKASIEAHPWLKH

[11] = target: Histone-lysine N-methyltransferase KMT5B (Homo sapiens) (UniProt Q4FZB7); test: Inhibition of […] (unknown origin) using H4 K20Me1 peptide in presence of SAM; outline: as §1
Histone-lysine N-methyltransferase KMT5B (Homo sapiens), sequence (Q4FZB7 whole entry, looked up): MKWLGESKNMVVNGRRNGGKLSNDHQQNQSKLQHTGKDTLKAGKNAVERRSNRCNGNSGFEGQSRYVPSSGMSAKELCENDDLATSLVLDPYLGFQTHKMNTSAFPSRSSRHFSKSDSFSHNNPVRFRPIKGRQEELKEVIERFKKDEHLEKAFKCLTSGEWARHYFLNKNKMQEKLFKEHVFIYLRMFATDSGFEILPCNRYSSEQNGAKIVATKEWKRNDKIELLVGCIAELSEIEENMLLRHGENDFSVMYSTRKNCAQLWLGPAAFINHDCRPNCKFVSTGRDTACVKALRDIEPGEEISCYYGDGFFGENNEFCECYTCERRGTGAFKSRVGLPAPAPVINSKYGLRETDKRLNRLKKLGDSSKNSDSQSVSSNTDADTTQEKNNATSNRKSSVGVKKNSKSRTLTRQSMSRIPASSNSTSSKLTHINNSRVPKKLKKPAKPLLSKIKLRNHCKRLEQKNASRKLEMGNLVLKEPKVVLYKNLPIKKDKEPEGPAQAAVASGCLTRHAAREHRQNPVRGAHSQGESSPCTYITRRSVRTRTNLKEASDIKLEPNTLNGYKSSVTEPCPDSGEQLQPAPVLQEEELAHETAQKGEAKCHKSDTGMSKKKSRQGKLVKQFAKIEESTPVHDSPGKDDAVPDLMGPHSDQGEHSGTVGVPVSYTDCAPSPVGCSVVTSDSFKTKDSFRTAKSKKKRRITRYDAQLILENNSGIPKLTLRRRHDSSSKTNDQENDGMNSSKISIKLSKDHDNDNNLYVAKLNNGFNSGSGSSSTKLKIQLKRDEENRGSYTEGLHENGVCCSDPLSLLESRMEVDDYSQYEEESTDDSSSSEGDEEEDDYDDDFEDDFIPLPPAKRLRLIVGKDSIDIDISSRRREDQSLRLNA

[12] = target: Histone-lysine N-methyltransferase KMT5C (Homo sapiens) (UniProt Q86Y97); test: Inhibition of SUV420H2 (unknown origin) using H4 K20Me1 peptide in presence of SAM; outline: as §1
[13] = species: Homo sapiens; test: Inhibition of PRC2 (unknown origin) using H3 21-44 peptide in presence of SAM; outline: as §1
[14] = target: DNA (cytosine-5)-methyltransferase 1 (Homo sapiens) (UniProt P26358); test: Inhibition of DNMT1 (unknown origin) using ds-DNA peptide in presence of SAM; outline: as §1
[15] = target: T1, Protein arginine N-methyltransferase 5 (Homo sapiens, UniProt O14744); test: Inhibition of PRMT5 (unknown origin) using H4 1-24 peptide in presence of SAM; outline: as §1
T1 sequence (O14744 whole entry): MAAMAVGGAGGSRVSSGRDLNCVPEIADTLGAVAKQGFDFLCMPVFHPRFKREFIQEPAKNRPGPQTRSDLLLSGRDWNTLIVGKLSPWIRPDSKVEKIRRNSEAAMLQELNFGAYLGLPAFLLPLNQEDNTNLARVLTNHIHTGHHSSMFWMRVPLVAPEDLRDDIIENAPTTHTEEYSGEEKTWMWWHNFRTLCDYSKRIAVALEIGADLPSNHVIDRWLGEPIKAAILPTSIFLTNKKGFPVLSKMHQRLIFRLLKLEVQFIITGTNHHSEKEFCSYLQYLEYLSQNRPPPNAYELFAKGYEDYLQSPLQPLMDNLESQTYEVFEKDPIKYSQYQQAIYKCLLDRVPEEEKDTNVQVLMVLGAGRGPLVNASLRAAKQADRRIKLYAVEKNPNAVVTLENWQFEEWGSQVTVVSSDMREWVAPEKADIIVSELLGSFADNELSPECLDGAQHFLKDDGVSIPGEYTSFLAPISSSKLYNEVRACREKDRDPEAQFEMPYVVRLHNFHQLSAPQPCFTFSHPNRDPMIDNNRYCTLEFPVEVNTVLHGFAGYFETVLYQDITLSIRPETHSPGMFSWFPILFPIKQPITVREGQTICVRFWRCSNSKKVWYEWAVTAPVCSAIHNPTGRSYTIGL

[16] = target: T1, Protein arginine N-methyltransferase 5; test: Inhibition of human PRMT5; outline: as §1
[17] = system: MOLM-13; test: Downregulation of H3K79me2 in human MOLM-13 cells at 1 uM by immuno blot analysis; assay type: functional, cell-based; conditions: time 3-7 day, TDE = time-dependent effect
Outline: (§2)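 Exponentially growing Molm13 cells were plated at 2 × 10^5 per well in 2 ml and exposed to 1 μM compound or DMSO for the indicated times. Extracted histones (3 μg) were run on 10% Bis-Tris gels and transferred to nitrocellulose. Blots were probed with primary antibody (1:1000 in 5% milk/TBS-T), then anti-rabbit secondary, with chemiluminescent detection.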

[18] = system: MOLM-13; test: Downregulation of H3K79me2 in human MOLM-13 cells measured for 3 to 7 days by immuno blot analysis; assay type: functional, cell-based; conditions: dose 1.0 µM, time 3-7 day; outline: as §2
[19] = cells; conditions: Homo sapiens, MCF-10A
[20] = cells; conditions: Homo sapiens, A-431
[21] = target: T2, Histone-lysine N-methyltransferase, H3 lysine-79 specific (Homo sapiens, UniProt Q8TEK3); test: Binding affinity to recombinant N-terminal DOT1L (1 to 420 residues) (unknown origin) expressed in Escherichia coli (DE3) assessed as dissociation constant by surface plasmon resonance assay
T2 sequence (Q8TEK3 whole entry, the tested form may be a part): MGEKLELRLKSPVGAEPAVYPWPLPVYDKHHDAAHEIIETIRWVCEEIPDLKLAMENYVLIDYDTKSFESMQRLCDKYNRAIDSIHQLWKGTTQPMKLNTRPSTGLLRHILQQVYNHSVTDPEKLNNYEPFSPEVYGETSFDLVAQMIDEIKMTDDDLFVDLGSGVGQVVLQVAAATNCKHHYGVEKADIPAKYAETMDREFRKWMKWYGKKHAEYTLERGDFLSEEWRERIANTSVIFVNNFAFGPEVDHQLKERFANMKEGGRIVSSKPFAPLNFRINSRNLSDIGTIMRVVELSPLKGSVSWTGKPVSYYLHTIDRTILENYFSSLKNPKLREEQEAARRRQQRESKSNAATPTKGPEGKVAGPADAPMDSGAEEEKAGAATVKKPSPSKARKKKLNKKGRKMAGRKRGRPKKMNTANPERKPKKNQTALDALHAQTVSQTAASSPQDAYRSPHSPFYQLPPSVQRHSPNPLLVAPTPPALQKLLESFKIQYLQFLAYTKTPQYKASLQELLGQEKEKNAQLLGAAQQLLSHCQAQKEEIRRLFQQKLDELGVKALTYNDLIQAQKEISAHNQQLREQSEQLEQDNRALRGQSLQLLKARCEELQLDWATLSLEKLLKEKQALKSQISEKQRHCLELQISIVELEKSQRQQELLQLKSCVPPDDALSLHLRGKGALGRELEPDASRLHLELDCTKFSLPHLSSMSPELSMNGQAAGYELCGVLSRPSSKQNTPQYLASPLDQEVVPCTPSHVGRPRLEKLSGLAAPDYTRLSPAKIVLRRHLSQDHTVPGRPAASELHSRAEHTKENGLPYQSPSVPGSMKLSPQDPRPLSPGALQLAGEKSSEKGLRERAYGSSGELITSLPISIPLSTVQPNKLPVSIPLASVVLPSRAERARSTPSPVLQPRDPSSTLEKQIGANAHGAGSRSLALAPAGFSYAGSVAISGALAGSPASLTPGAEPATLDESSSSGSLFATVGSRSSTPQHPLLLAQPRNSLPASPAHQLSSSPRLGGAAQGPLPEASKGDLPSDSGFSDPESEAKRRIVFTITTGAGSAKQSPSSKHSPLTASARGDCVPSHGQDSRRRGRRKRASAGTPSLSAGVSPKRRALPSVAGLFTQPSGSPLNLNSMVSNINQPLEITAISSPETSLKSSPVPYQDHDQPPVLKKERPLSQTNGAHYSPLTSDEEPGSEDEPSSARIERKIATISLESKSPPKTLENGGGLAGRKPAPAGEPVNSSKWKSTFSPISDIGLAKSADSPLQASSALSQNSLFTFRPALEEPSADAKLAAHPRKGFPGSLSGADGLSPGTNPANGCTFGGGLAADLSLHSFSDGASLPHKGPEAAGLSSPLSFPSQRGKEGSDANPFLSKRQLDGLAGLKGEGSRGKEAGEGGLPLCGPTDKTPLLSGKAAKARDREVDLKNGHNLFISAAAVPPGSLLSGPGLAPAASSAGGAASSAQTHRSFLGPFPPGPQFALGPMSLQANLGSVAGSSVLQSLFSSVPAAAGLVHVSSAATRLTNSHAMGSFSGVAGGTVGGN

[22] = Apparent permeability across apical to basolateral side in human Caco-2 cells at 10 uM incubated for 90 mins at pH 7.4 by LC/MS analysis; assay type: ADME, cell-based; conditions: Caco-2, pH 7.4
[23] = target: Adenosine receptor A1 (Homo sapiens) (UniProt P30542); test: Inhibition of human Adenosine A1 receptor at 1 uM relative to control
[24] = target: Adenosine receptor A2a (Homo sapiens) (UniProt P29274); test: Inhibition of human Adenosine 2A receptor at 1 uM relative to control
[25] = target: Alpha-1A adrenergic receptor (Rattus norvegicus) (UniProt P43140); test: Inhibition of rat Adrenergic alpha 1A receptor at 1 uM relative to control
[26] = target: Alpha-1B adrenergic receptor (Rattus norvegicus) (UniProt P15823); test: Inhibition of rat Adrenergic alpha 1B receptor at 1 uM relative to control
[27] = target: Alpha-2A adrenergic receptor (Homo sapiens) (UniProt P08913); test: Inhibition of human Adrenergic alpha 2A receptor at 1 uM relative to control
[28] = target: Beta-1 adrenergic receptor (Homo sapiens) (UniProt P08588); test: Inhibition of human Adrenergic beta1 receptor at 1 uM relative to control
[29] = target: Beta-2 adrenergic receptor (Homo sapiens) (UniProt P07550); test: Inhibition of human Adrenergic beta 2 receptor at 1 uM relative to control
[30] = species: Rattus norvegicus; test: Inhibition of rat Calcium 2 channel L, dihydropyridine site at 1 uM relative to control
[31] = target: Cannabinoid receptor 1 (Homo sapiens) (UniProt P21554); test: Inhibition of human CB1R at 1 uM relative to control
[32] = target: D(1A) dopamine receptor (Homo sapiens) (UniProt P21728); test: Inhibition of human dopamine D1 receptor at 1 uM relative to control
[33] = target: D(2) dopamine receptor (Homo sapiens) (UniProt P14416); test: Inhibition of human dopamine D2s receptor at 1 uM relative to control
[34] = species: Rattus norvegicus; test: Inhibition of rat central GABAA receptor at 1 uM by flunitrazepam radioligand binding assay relative to control
[35] = species: Rattus norvegicus; test: Inhibition of rat central GABAA receptor at 1 uM by muscimol radioligand binding assay relative to control
[36] = target: Glutamate NMDA receptor (Rattus norvegicus) (UniProt P35439+Q00959+Q00960+Q00961+Q62645+Q8VHN2+Q9R1M7); test: Inhibition of rat NMDA glutamate receptor at 1 uM relative to control; assay type: protein-complex assay
[37] = target: Histamine H1 receptor (Homo sapiens) (UniProt P35367); test: Inhibition of human histamine H1 receptor at 1 uM relative to control
[38] = species: Rattus norvegicus; test: Inhibition of rat central imidazoline receptor 2 at 1 uM relative to control
[39] = target: Muscarinic acetylcholine receptor M2 (Homo sapiens) (UniProt P08172); test: Inhibition of human muscarinic acetylcholine M2 receptor at 1 uM relative to control
[40] = target: Muscarinic acetylcholine receptor M3 (Homo sapiens) (UniProt P20309); test: Inhibition of human muscarinic acetylcholine M3 receptor at 1 uM relative to control
[41] = species: Homo sapiens; test: Inhibition of human nicotinic acetylcholine alpha at 1 uM relative to control
[42] = target: Mu-type opioid receptor (Homo sapiens) (UniProt P35372); test: Inhibition of human MOP receptor at 1 uM relative to control
[43] = target: hERG (KCNH2) (Homo sapiens, UniProt Q12809); test: Inhibition of human ERG at 1 uM relative to control; assay type: toxicity
[44] = target: Prostaglandin E2 receptor EP4 subtype (Homo sapiens) (UniProt P35408); test: Inhibition of human EP4 receptor at 1 uM relative to control
[45] = target: 5-hydroxytryptamine receptor 2B (Homo sapiens) (UniProt P41595); test: Inhibition of human 5HT2B receptor at 1 uM relative to control
[46] = target: Sigma non-opioid intracellular receptor 1 (Homo sapiens) (UniProt Q99720); test: Inhibition of human sigma 1 receptor at 1 uM relative to control
Sigma non-opioid intracellular receptor 1 (Homo sapiens), sequence (Q99720 whole entry): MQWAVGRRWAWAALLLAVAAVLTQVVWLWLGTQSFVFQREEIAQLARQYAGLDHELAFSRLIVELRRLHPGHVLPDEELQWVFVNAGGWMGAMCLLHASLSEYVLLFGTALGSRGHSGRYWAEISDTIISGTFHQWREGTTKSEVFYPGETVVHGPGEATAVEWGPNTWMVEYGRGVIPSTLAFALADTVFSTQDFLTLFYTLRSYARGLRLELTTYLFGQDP

[47] = target: Sodium-dependent noradrenaline transporter (Homo sapiens) (UniProt P23975); test: Inhibition of human norepinephrine transporter at 1 uM relative to control
[48] = species: Homo sapiens; test: Inhibition of human nicotinic acetylcholine at 1 uM relative to control
[49] = system: MOLM-13; test: Inhibition of HOXA9 level in human MOLM-13 cells at 1 uM measured after 7 days by SYBR green staining based PCR analysis; assay type: functional, cell-based; conditions: time 7.0 day
Outline: (§3)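 RNA was extracted with Qiazol and reverse-transcribed. SYBR green qPCR used gene-specific primer pairs for HOXA9 and Meis1.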

[50] = system: MOLM-13; test: Inhibition of Meis1 level in human MOLM-13 cells at 1 uM measured after 7 days by SYBR green staining based PCR analysis; assay type: functional, cell-based; conditions: time 7.0 day; outline: as §3
[51] = system: Cord blood cell; test: Cytotoxicity against human Cord blood cell habouring MIL-AF9 fusion protein assessed as reduction in cell viability at 1 to 5 uM incubated for 14 days by resazurin dye based […] assay; assay type: functional; conditions: dose 1-5 µM, time 14.0 day
Outline: (§4)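 Transformed human cord blood cells were cultured with DMSO or inhibitor at 1 and 5 μM for 14 days. Resazurin (0.1 mg ml−1) was added for 4 h and resorufin fluorescence was read. Data are from at least two independent experiments, each with three repeats, shown as s.e. of the mean.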

[52] = system: Cord blood cell; test: Cytotoxicity against human Cord blood cell habouring TLS-ERG fusion protein assessed as reduction in cell viability at 1 to 5 uM incubated for 14 days by resazurin dye based […] assay; assay type: functional; conditions: dose 1-5 µM, time 14.0 day; outline: as §4
[53] = target: T2, Histone-lysine N-methyltransferase, H3 lysine-79 specific; test: Binding affinity to recombinant N-terminal DOT1L (1 to 420 residues) (unknown origin) expressed in Escherichia coli (DE3) assessed as dissociation constant by SPR analysis
[54] = target: T2, Histone-lysine N-methyltransferase, H3 lysine-79 specific; test: Inhibition of recombinant N-terminal DOT1L (1 to 420 residues) (unknown origin) expressed in Escherichia coli (DE3) using [3H]-SAM as substrate preincubated for 30 mins followed by substrate addition and measured after 2 hrs by Topcount reader analysis; conditions: read-out: IC50

SMILES: CC(C)N(CCCNC(=O)Nc1ccc(C(C)(C)C)cc1)C[C@H]1O[C@@H](n2cnc3c(N)ncnc32)[C@H](O)[C@@H]1O
Activity [1]: Active

Papp B→A at 1.5 h, 10 µM [2]: 5.4 ×10⁻⁶ cm/s
inhibition [3]: inactive
inhibition [4]: inactive
inhibition [5]: inactive
inhibition [6]: inactive
inhibition [7]: inactive
inhibition [8]: inactive
inhibition [9]: inactive
inhibition [10]: inactive
inhibition [11]: inactive
inhibition [12]: inactive
inhibition [13]: inactive
inhibition [14]: inactive
inhibition [15]: inactive
IC50 [16]: 500 nM
IC50 [20]: 264 nM
SMILES: CC(C)N(CCCNC(=O)Nc1ccc(C(C)(C)C)cc1)C[C@H]1O[C@@H](n2ccc3c(N)ncnc32)[C@H](O)[C@@H]1O
Activity [1]: Active
Activity [17]: Tde
Activity [18]: Dose-Dependent Effect
IC50 [19]: 84 nM

SMILES: CC(C)N(CCCNC(=O)Nc1ccc(C(C)(C)C)cc1)C[C@H]1O[C@@H](n2cc(Br)c3c(N)ncnc32)[C@H](O)[C@@H]1O
Kd [21]: 0.06 nM
Papp A→B at 1.5 h, 10 µM [22]: 5.7 ×10⁻⁶ cm/s
Papp B→A at 1.5 h, 10 µM [2]: 10.6 ×10⁻⁶ cm/s
inhibition [3]: inactive
inhibition [4]: inactive
inhibition [5]: inactive
inhibition [6]: inactive
inhibition [7]: inactive
inhibition [8]: inactive
inhibition [9]: inactive
inhibition [10]: inactive
inhibition [11]: inactive
inhibition [12]: inactive
inhibition [13]: inactive
inhibition [14]: inactive
inhibition [15]: inactive
inhibition [23]: -4%
inhibition [24]: 0%
inhibition [25]: 22%
inhibition [26]: 17%
inhibition [27]: 7%
inhibition [28]: -1%
inhibition [29]: -1%
inhibition [30]: 2%
inhibition [31]: 5%
inhibition [32]: 7%
inhibition [33]: -3%
inhibition [34]: 8%
inhibition [35]: 19%
inhibition [36]: 0%
inhibition [37]: -1%
inhibition [38]: 10%
inhibition [39]: 7%
inhibition [40]: 19%
inhibition [41]: -1%
inhibition [42]: -3%
inhibition at 1 µM [43]: -15%
inhibition [44]: -5%
inhibition [45]: 8%
inhibition [46]: -10%
inhibition [47]: 13%
inhibition [48]: 13%
Activity [1]: Active
Activity [17]: Tde
Activity [18]: Dose-Dependent Effect
inhibition [49]: Active
inhibition [50]: Active
Activity [51]: Active
Activity [52]: inactive
Kd [53]: 0.0561 nM
IC50 [19]: 8.8 nM
IC50 [20]: 2.65 nM

Kd [21]: 26.9 nM
IC50 [54]: 40.3 nM
Kd [53]: 26.9 nM
SMILES: Cc1ccc(NC(=O)NCCCN(C[C@H]2O[C@@H](n3cnc4c(N)ncnc43)[C@H](O)[C@@H]2O)C(C)C)cc1
Activity [1]: Active
